Results pooled from the literature.
Read-out: metabolic stability
Sample: liver microsomes

`COc1cc2[nH]c(-c3cccc(Oc4ccccc4)c3)c(C(=O)OCCCN3CCOCC3)c(=O)c2cc1F` has a microsomal CLint of greater than 15 µL/min/mg (female CD-1 mouse; 19.8 µM, pH 7.4).
`CCOC(=O)C1=C(C)N/C(=C/c2cc(C)n(Cc3ccc(C(F)(F)F)cc3)c2C)C1=O` gave a microsomal CLint of 103 µL/min/mg (mouse; 1 µM).
`CCOC(=O)c1c(-c2cccc(Cl)c2)[nH]c2cc(OC)c(F)cc2c1=O` gave a microsomal CLint of less than 4 µL/min/mg (female CD-1 mouse; 19.8 µM, pH 7.4).
`Cc1cccc(N2CCN(c3nc(-c4ccccn4)nc4ccccc34)CC2)n1` gave a microsomal CLint of 513 µL/min/mg (mouse).
`O=C(Nc1ccc2c(c1)B(O)OC2)Nc1ccc(F)c(C(F)(F)F)c1` gave a microsomal CLint of 34 µL/min/mg (mouse).
`O=C(C1CCSCC1)N1CC(=O)N2CCc3ccccc3[C@@H]2C1` has a microsomal CLint of 324 µL/min/mg (mouse; 0.1 µM, pH 7.4).
With `CS(=O)(=O)c1ccc(-c2cnc(N)c(-c3ccc(C(F)(F)F)nc3)c2)cc1` the microsomal CLint was less than 11.6 µL/min/mg (male CD-1 mouse; 1 µM).
With `N#CC1CCCN(c2nc(-c3ccccn3)nc3ccccc23)C1` (stereo not shown) the microsomal CLint was 93 µL/min/mg (mouse).
`Cc1cc(Nc2ccc(S(F)(F)(F)(F)F)cc2)n2nc(C(F)(F)F)nc2n1` has a microsomal CLint of less than 10 µL/min/mg (mouse; 1 µM, pH 7.4).
`CCN(CC)CCNC(=O)c1c(C)[nH]c(/C=C2\C(=O)Nc3ccc(F)cc32)c1C` has a microsomal CLint of 54 µL/min/mg (mouse; 1 µM, pH 7.4).
`CCOC(=O)c1c(-c2cccc(Oc3ccccc3)c2)[nH]c2cc(OC)c(F)cc2c1=O` has a microsomal CLint of greater than 15 µL/min/mg (female CD-1 mouse; 19.8 µM, pH 7.4).
The microsomal CLint of `Cc1cc(Nc2ccc(S(F)(F)(F)(F)F)cc2)n2ccnc2n1` is reported as 30 µL/min/mg (mouse).
With `N#CC1CCN(c2nc(-c3ccccn3)nc3ccccc23)CC1` the microsomal CLint was 105 µL/min/mg (mouse).
`Clc1ccc(COc2cncc(-c3cnn(C4CCNCC4)c3)c2)c(Cl)c1` gave a microsomal CLint of 28.9 µL/min/mg (mouse).
`Cc1cc(NC(=O)Nc2ccc3c(c2)OC(F)(F)O3)cc(C(F)(F)F)n1` gave a microsomal CLint of 36 µL/min/mg (mouse).
`c1ccc(C2CCN(c3nc(-c4ccco4)nc4ccccc34)C2)nc1` (stereo not shown) has a microsomal CLint of 539 µL/min/mg (mouse).
With `Cc1cc(Nc2ccc(S(F)(F)(F)(F)F)cc2)n2nc(C(C)(F)F)nc2n1` the microsomal CLint was less than 10 µL/min/mg (mouse; 1 µM, pH 7.4).
With `FC(F)(F)c1ccccc1-c1nc(N2CCC(c3ccccn3)C2)c2ccccc2n1` (stereo not shown) the microsomal CLint was 688 µL/min/mg (mouse).
The microsomal CLint of `Cc1cc(Nc2ccc(C(F)(F)F)cc2)n2nc(C(F)(F)F)nc2n1` is reported as less than 10 µL/min/mg (mouse; 1 µM, pH 7.4).
